We go through five compounds from publication PMC10061538 (ACS Omega, 2023).

Series [1] deals with T1, CYP2A6 (Homo sapiens, UniProt P11509).
T1 sequence (P11509 1-494): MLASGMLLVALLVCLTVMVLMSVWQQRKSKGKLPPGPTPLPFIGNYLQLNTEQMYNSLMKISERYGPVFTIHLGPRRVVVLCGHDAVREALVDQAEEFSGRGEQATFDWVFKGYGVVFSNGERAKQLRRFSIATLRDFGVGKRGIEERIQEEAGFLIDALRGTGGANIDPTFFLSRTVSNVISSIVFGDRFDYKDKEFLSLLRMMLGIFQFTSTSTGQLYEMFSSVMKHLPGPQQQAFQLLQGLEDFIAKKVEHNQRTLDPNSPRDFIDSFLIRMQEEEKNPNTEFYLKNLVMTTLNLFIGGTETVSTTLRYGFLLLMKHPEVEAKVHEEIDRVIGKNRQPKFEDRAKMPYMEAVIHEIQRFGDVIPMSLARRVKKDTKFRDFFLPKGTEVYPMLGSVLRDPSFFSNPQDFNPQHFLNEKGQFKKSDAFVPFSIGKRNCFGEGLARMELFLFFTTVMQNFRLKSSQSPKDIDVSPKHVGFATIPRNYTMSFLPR
In words: Cellular CYP2A6 inhibition screening. To be noted: for inhibition of cellular CYP2A6: flavoring agent at 500 μM. Type of series: cell-based.

Series [2] concerns the target T1, CYP2A6. The settings on record: 50 μM tranylcypromine pretreatment 1 h, then 100 μM coumarin 1 h.
Series [3] concerns CYP2A6-transduced BEAS-2B cells. In words: Cell viability by LDH release. Type of series: cell-based. The settings on record: flavoring agent at 500 μM, 2 h total exposure, 50 μM coumarin, Figure S4. In a few lines: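 CYP2A6-transduced BEAS-2B cells were grown to confluence in KGM and switched to KBM. They were exposed to flavoring agent at 500 μM for 1 h, then coumarin was added to 50 μM, for 2 h total, in triplicate wells. Medium was incubated 30 min with tetrazolium substrate and read at 490 nm absorbance. Maximal LDH was set by lysis buffer.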

Broadly, the IC50 is the concentration that gives 50% inhibition. A high value points to lower potency. Take `CC(=O)OCCC(C)C` [isoamyl acetate]: in series [1], the IC50 is greater than 500 µM and the “inhibition of cellular CYP2A6” value is on record as “negligible inhibition”.

Turning to `COc1cc(C=O)ccc1O` [vanillin], in series [1], the IC50 was 200 µM and the “inhibition of cellular CYP2A6” value is recorded as “near-maximal inhibition”.

As for `Cl.N[C@@H]1C[C@H]1c1ccccc1` (relative stereo) [tranylcypromine, trans-2-Phenylcyclopropylamine hydrochloride], the “fluorescence (7-hydroxycoumarin formation) in CYP2A6-transduced cells” value in series [2] is listed as “strongly reduced”.

With `O=Cc1ccccc1` [benzaldehyde], in series [1], inhibition was half-maximal at 7.6 µM (IC50). The “mean percent of maximal LDH” value in series [3] is 8.9%. `O=C/C=C/c1ccccc1` [cinnamaldehyde, trans-cinnamaldehyde] yielded an IC50 in series [1] of 7.4 µM. In addition, the “mean percent of maximal LDH” value in series [3] was determined as 6.6%.
